Each structure is given as a SMILES string.

Experimental findings from ChEMBL document CHEMBL4513216, “Probing the Open Global Health Chemical Diversity Library for Multistage-Active Starting Points for Next-Generation Antimalarials” (ACS Infect Dis, 2020) are described below.

A short description of the series: Toxicity liver stage against HepG2, at 10uM. The series is classed as cell-based. Set-up: test concentration 10 uM, cell line HepG2-A16-CD81EGFP. Particulars: human, HepG2-A16-CD81EGFP cells; read-out: INHIBITION
The essentials:
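Uninfected HepG2-A16-CD81EGFP cells, 3 × 10^3 per well, 1536-well, plated on prespotted compound at 10 μM final, parasite-free screening media added to match infected plates; puromycin 10 μM positive, DMSO 0.5% negative; run in parallel with 48 h PbLuc assay at 37 °C, 5% CO2; viability by CellTiter-Glo luminescence, normalized to controls.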
For `COCC(=O)NC[C@H]1OC[C@@H](NC2CCC(F)(F)CC2)[C@@H]1O`, the cytotoxicity at 10 µM is -3.32%.

In the case of `Cn1cc(CNC[C@H]2Cn3ccnc3CO2)c2ccccc21`, the cytotoxicity at 10 µM is -1.91%.

Regarding `Cc1nc(N2CCCC2)nc(C)c1NS(C)(=O)=O`, the cytotoxicity at 10 µM amounted to 1.61%.

In the case of `O=C(Cn1nc(Br)nc1Br)N1CCCCC1`, the cytotoxicity at 10 µM was -4.38%.

On to `CN(C)C(CNS(=O)(=O)c1ccc(F)cc1F)c1cccn1C` (centres undefined), for which the cytotoxicity at 10 µM was -13.9%.

For `COCC1c2c(cnn2C)CCN1Cc1ccoc1` (centres undefined), the cytotoxicity at 10 µM is -10.8%.

Consider `O=C(Cn1nc(C(F)(F)F)c(Br)c1C1CC1)N1CCOCC1`, for which the cytotoxicity at 10 µM was -0.614%.

Consider `O=C(O)CCC(=O)Nc1nn(Cc2ccccc2Cl)cc1Cl`, for which the cytotoxicity at 10 µM was 7%.

On to `Cc1nn(C)c2cn(C(C)C(=O)NCc3ccc(F)cc3)nc12` (centres undefined), for which the cytotoxicity at 10 µM is 9.46%.

Turning to `O=C(Cn1ccc(C(=O)O)n1)Nc1c(Cl)cccc1Cl`, the cytotoxicity at 10 µM was 7.07%.

Consider `COc1ccc(-c2cc(C3(O)CCN(C)CC3)on2)cc1`, for which the cytotoxicity at 10 µM amounted to 3.89%.

As to `COCCNC(=O)c1nnn(Cc2ccccc2)c1OC`, the cytotoxicity at 10 µM is 11.6%.

As for `Cc1nn(C)cc1NC(=O)CN1CCN(C2CCCC2)C(=O)C1`, the cytotoxicity at 10 µM was determined as 6.89%.

Consider `CN1CCOC(C)(C(=O)Nc2nccs2)C1` (centres undefined), for which the cytotoxicity at 10 µM was 4.92%.

On to `Cc1ccc(-c2nnc(C3CCCN3S(=O)(=O)c3cnn(C)c3C)o2)s1` (centres undefined), for which the cytotoxicity at 10 µM was 5.35%.

Regarding `CCCn1nccc1-c1cnc(CC2CCN(C(C)=O)C2)cn1` (centres undefined), the cytotoxicity at 10 µM is -6.88%.

Consider `COc1ccc2c(c1)NC(C1CCNCC1)NS2(=O)=O` (centres undefined), for which the cytotoxicity at 10 µM was -2.86%.

On to `Cc1nnsc1C(=O)N1CCCCC1c1cc2nc(C)c(C)c(O)n2n1` (centres undefined), for which the cytotoxicity at 10 µM was -5.93%.

`NC(=O)C1(c2cnccn2)CCCN1Cc1ccccn1` (centres undefined): the cytotoxicity at 10 µM is -6.36%.

On to `COc1ccc(C)cc1CC(=O)N1CC[C@@]2(CCCO2)[C@@H](O)C1`, for which the cytotoxicity at 10 µM is -1.47%.

As to `Cc1cccc(Nc2cc(C)nc(C3CCCCN3CC(N)=O)n2)n1` (centres undefined), the cytotoxicity at 10 µM was -4.03%.

For `COCC(=O)N1CCCC1c1cc(N2CCN(C(C)=O)CC2)cc(C)n1` (centres undefined), the cytotoxicity at 10 µM is -9.41%.

With `COc1cccc(C(=O)N2CCCC2c2ncc3c(n2)CCN(C)C3)c1` (centres undefined), the cytotoxicity at 10 µM was -9.41%.

Consider `CC(=O)NC[C@]1(O)CCN(C(=O)c2ccc(F)c(Cl)c2)C[C@H]1O`, for which the cytotoxicity at 10 µM is 1.47%.

On to `CN(C)C(=O)CN1CCCCC1c1nc(N)ncc1-c1ccccc1` (centres undefined), for which the cytotoxicity at 10 µM amounted to 4.19%.

As for `CCn1cc(CN2CC3CCCN3C[C@H]2C)c(C)n1` (some centres undefined), the cytotoxicity at 10 µM came to 0.951%.

`O=C(CC(SC1CCCCC1)C(=O)O)c1ccc(Br)cc1` (centres undefined): the cytotoxicity at 10 µM was found to be 3.43%.

For `O=S(=O)(c1cc(F)ccc1F)N1CCCC1c1ccncc1` (centres undefined), the cytotoxicity at 10 µM came to 14.3%.

`Cc1cc(C(=O)N(C)C2CCS(=O)(=O)C2)c2ccc(F)cc2n1` (centres undefined): the cytotoxicity at 10 µM is -9.59%.

For `COc1ccc(CN(C)Cn2cc(C)n(-c3cc(C)on3)c2=O)cc1`, the cytotoxicity at 10 µM is 3.36%.

As for `O=S(=O)(c1cncc(F)c1)N1CCC2(CCCCC2)C1`, the cytotoxicity at 10 µM was -4.61%.

In the case of `CN(Cc1nnc2ccccn12)C(=O)NC1CCCCC1`, the cytotoxicity at 10 µM is -5.97%.

For `CC(C)(C)c1n[nH]c(C2CN(CC3CCC3)CCO2)n1` (centres undefined), the cytotoxicity at 10 µM worked out at 9.15%.

For the molecule `COc1ccccc1CC1CCCN(C(=O)c2n[nH]c3c2CCC3)C1` (centres undefined), the cytotoxicity at 10 µM came to 13.3%.

Turning to `Cc1ccc(C)c(Oc2ccc(CNC(=O)C3CCC(=O)N3)cn2)c1` (centres undefined), the cytotoxicity at 10 µM came out at 5.98%.

As for `O=C(NCC1CCCN1CCc1ccccc1)NCC1(O)CCC1` (centres undefined), the cytotoxicity at 10 µM was -3.06%.

Turning to `CNC(=O)c1c(C)cccc1NCC(=O)Nc1cc(C)nn1C`, the cytotoxicity at 10 µM is -0.503%.

Turning to `O=C(Cc1ccc(F)cc1)NCCNS(=O)(=O)c1ccc(F)c(F)c1`, the cytotoxicity at 10 µM was -6.7%.

As for `Cc1nc(-c2cnn(C)c2)sc1C(=O)NCc1ccc(C)n1C`, the cytotoxicity at 10 µM was found to be 9.25%.

In the case of `CC1CN(C(=O)NCc2cccc(C#N)c2)CCN1CC(F)(F)F` (centres undefined), the cytotoxicity at 10 µM is -6.68%.

Regarding `CC(C)CCC(=O)NCC(=O)N1CCCCCC1c1ccco1` (centres undefined), the cytotoxicity at 10 µM was 7.47%.

In the case of `CN(C)c1nccc(NC(=O)c2ccncc2)n1`, the cytotoxicity at 10 µM is -4.33%.

Regarding `CC(CC(=O)N1CCCN(Cc2nccn2C)CC1)n1cccc1` (centres undefined), the cytotoxicity at 10 µM was -12.5%.

Turning to `N#Cc1cccnc1N1CCC(OCc2ccccc2)CC1`, the cytotoxicity at 10 µM is -7.43%.

Consider `CNC(=O)CN1CCOC(c2ccccc2C(F)(F)F)C1` (centres undefined), for which the cytotoxicity at 10 µM worked out at 0.71%.

Regarding `CS(=O)(=O)N1CCc2c(cccc2NC(=O)Nc2ccccn2)C1`, the cytotoxicity at 10 µM was -6%.

Regarding `CCc1nccn1C1CCCN(C(=O)c2cc[nH]n2)C1` (centres undefined), the cytotoxicity at 10 µM came out at 4.54%.

Regarding `CC(C)CC(CCO)CNC(=O)N1CCCC1(C)C` (centres undefined), the cytotoxicity at 10 µM is -12.7%.

For `CCN(Cc1ccoc1)C(=O)NC1CCN(CC2CC2)C1` (centres undefined), the cytotoxicity at 10 µM was -0.525%.

On to `CNC(=O)c1cccc(CNC(C)c2cc(Cl)ccc2OC)c1` (centres undefined), for which the cytotoxicity at 10 µM is 10.3%.

As to `CC(C)N(C)C(=O)c1ccc(Cl)c(NC(=O)C2CCC2)c1`, the cytotoxicity at 10 µM was -2.74%.

Consider `CCCNC(=O)C(C)Nc1ccc(COCC)cc1` (centres undefined), for which the cytotoxicity at 10 µM was 2.37%.

Consider `Cc1ncc(CN(C)C(=O)c2ccc3c(c2O)OC(C)(C)C3)s1`, for which the cytotoxicity at 10 µM was found to be 6.93%.

With `COCCNC(=O)C(C)S(=O)(=O)c1ccc(OC)cc1` (centres undefined), the cytotoxicity at 10 µM amounted to 4.4%.

Turning to `CCN(Cc1ccc(Cl)c(Cl)c1)C(=O)CCn1cncn1`, the cytotoxicity at 10 µM stood at 9.87%.

Take `CC(=O)N1CCN(CC=C(C)C)CC1`: the cytotoxicity at 10 µM amounted to 3.95%.

For `CCCN(C)S(=O)(=O)NC(=O)c1ccc(CC)o1`, the cytotoxicity at 10 µM was 20.5%.

Turning to `CN(CCc1ccc2c(c1)CCO2)C1CCS(=O)(=O)CC1`, the cytotoxicity at 10 µM is -7.94%.

Regarding `CC(NCCCC#N)c1ccc(S(C)(=O)=O)c(F)c1` (centres undefined), the cytotoxicity at 10 µM was determined as 6.96%.

For `O=C(c1cccnc1-n1cccn1)N1CCN(CC2CC2)CC1`, the cytotoxicity at 10 µM is -4.71%.

As for `CC(C)NC(=O)NCCCc1cc(N)n(-c2ccccc2)n1`, the cytotoxicity at 10 µM is -6.78%.

As for `COc1ccc(CS(=O)(=O)CC(=O)NCC2CC2)cc1F`, the cytotoxicity at 10 µM was -0.265%.

For `COC(=O)c1ccc2c(-c3ccnc(N[C@@H](C)CO)n3)c[nH]c2c1`, the cytotoxicity at 10 µM is -5.94%.

As to `CN(c1nccc(-c2cnc3sccn3c2=O)n1)C1CCCCC1`, the cytotoxicity at 10 µM was -8.44%.

In the case of `Cc1cc(C)n(CCCC(=O)N2CC[C@H]3NCCC[C@]3(CO)C2)n1`, the cytotoxicity at 10 µM was -0.862%.

For the molecule `CCN1CCC(CC(=O)N2CCn3cccc3C2c2cccnc2)CC1` (centres undefined), the cytotoxicity at 10 µM was -8.87%.

For `COc1ccccc1OC1CCN(C(=O)c2cccc(O)c2C)CC1`, the cytotoxicity at 10 µM amounted to 12.5%.

As for `CCS(=O)(=O)N1CCC(c2nccn2Cc2ccccn2)CC1`, the cytotoxicity at 10 µM was found to be 6.27%.

Regarding `CN(C)c1ccc(CN2CCN(c3ccc(C#N)cc3)C(=O)C2)cn1`, the cytotoxicity at 10 µM was -28.2%.

On to `CCc1c(C)sc2ncnc(N3CC[C@@H](N4CCOCC4)[C@H](O)C3)c12`, for which the cytotoxicity at 10 µM is -4.24%.

With `Cc1noc(C)c1CN1CCn2nc(CCC(=O)N3CCCC3)cc2C1`, the cytotoxicity at 10 µM is -4.52%.

`Cc1nc(C)n(CCCNc2ncnc3onc(C)c23)n1`: the cytotoxicity at 10 µM is -7.12%.

Consider `CCOCc1nc2c(c(N3CCN4CCCC4C3)n1)CCNCC2` (centres undefined), for which the cytotoxicity at 10 µM came to 0.394%.

For the molecule `CCc1ccc(CN2CCN(c3ccc(C(N)=O)cn3)CC2)nc1`, the cytotoxicity at 10 µM stood at 4.95%.

As for `Cc1nc(N)nc(C)c1CC(=O)N1CCCCC1c1cccc(F)c1` (centres undefined), the cytotoxicity at 10 µM is -2.06%.

Take `OC1(CN2CCCC2)COCCN(c2ncnc3[nH]ccc23)C1` (centres undefined): the cytotoxicity at 10 µM was determined as 10.7%.

With `O=C(COc1cccnc1)N1CCOC(C(F)(F)F)C1` (centres undefined), the cytotoxicity at 10 µM was -11.5%.

For `O=C(NCCNc1cc(N2CCCC2)ncn1)c1cnccn1`, the cytotoxicity at 10 µM was -46.3%.

Turning to `CC(C)(C)CC(=O)NS(=O)(=O)c1ccc(C#N)cc1C(F)(F)F`, the cytotoxicity at 10 µM was -12.3%.

Take `Cc1nnc(C(C)N2CCCN(Cc3ccc(F)cc3)CC2)o1` (centres undefined): the cytotoxicity at 10 µM was -4.92%.

For the molecule `Cc1cnn(C2CCCN(C(=O)CCNS(C)(=O)=O)C2)c1` (centres undefined), the cytotoxicity at 10 µM was -28.6%.

With `Cc1nn(CCO)c(C)c1CNCc1cccnc1N(C)C`, the cytotoxicity at 10 µM is -9.89%.

Consider `COc1ccc(CNCc2c(C(C)C)nn(C)c2N(C)C)cn1`, for which the cytotoxicity at 10 µM is -3.92%.

Turning to `CCN1CCN(C(=O)c2cnc3c(cnn3C3CCCC3)c2)CC1`, the cytotoxicity at 10 µM is -14.1%.

`Cn1ccc2c(C(=O)N3CCCC3c3noc(C4CC4)n3)cccc21` (centres undefined): the cytotoxicity at 10 µM was -7.82%.

Consider `N#Cc1ccccc1N1CCCN(C(=O)CCc2ccsc2)CC1`, for which the cytotoxicity at 10 µM is -8.25%.

Regarding `Cc1ncc2c(n1)CN(CCCOc1ccc(C#N)cc1)CC2`, the cytotoxicity at 10 µM was -3.9%.

In the case of `CCc1nc(CN2CCCN(C(=O)CCCOC)CC2)cs1`, the cytotoxicity at 10 µM was -14.4%.

With `CN(Cc1nnc2n1CCC2)C(=O)Cc1ccc2c(c1)CCC2`, the cytotoxicity at 10 µM is -15.5%.

As to `COc1cccc(C(=O)N(C)Cc2ncc(C)c(OC)c2C)c1OC`, the cytotoxicity at 10 µM is -7.02%.

On to `O=C(NCC1CCOC1)c1csc(-c2cccc(Cl)c2)n1` (centres undefined), for which the cytotoxicity at 10 µM is -7.41%.

As for `Cc1nccc(-c2cccc(NCC(=O)N3CCCCCCC3)c2)n1`, the cytotoxicity at 10 µM is -0.513%.

Turning to `Cc1cc(CNc2cc(Cl)ccc2Cl)no1`, the cytotoxicity at 10 µM came out at 18.9%.

On to `O=C(c1ccc(NC2CC2)nc1)N1CCCC(n2cccn2)C1` (centres undefined), for which the cytotoxicity at 10 µM is -12.2%.

For `CN(C)C(=O)N1CCN(Cc2noc(Cc3ccccc3)n2)CC1`, the cytotoxicity at 10 µM was -8.8%.

Regarding `Cc1csc(N2CCN(C(=O)Cc3ccsc3)CC2)n1`, the cytotoxicity at 10 µM was found to be 2.68%.

On to `Cc1nn(C)c(N(C)C)c1CNC(C)Cc1c(F)cccc1F` (centres undefined), for which the cytotoxicity at 10 µM is -1.03%.

On to `c1ccc(CN2CCN(Cc3cscn3)CC2)cc1`, for which the cytotoxicity at 10 µM is -2.69%.

As to `C=c1ncsc1=C1NN=C(C2CCCN2C(=O)Cn2cccn2)O1` (centres undefined), the cytotoxicity at 10 µM worked out at 4%.
